≈ marks a conversion by molar mass, not a printed value.
Tested on: Mycobacterium tuberculosis
Experiment: Antitubercular activity against Mycobacterium tuberculosis H37Rv after 30 days by agar microdilution method
Type: functional
Summary of the method: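 M. tuberculosis H37Rv grown on L-J medium, harvested into 0.85% saline with 0.05% Tween-80. Compounds from a 1 mg/mL DMSO stock, two-fold dilutions in Middlebrook 7H10 agar slants with OADC. Slants preincubated 24 h at 37 °C, then streaked with 5 × 10^4 bacilli per tube and held at 37 °C. Growth read at 30 days against drug-free controls; MIC determined.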

Compound	MIC
c1ccc(Cc2cn(CC3Cc4c(ccc5ccccc45)O3)nn2)cc1 (stereo not given)	> 12.5 µg/mL
Cc1ccc(C)c2c1CC(Cn1cc(-c3ccccc3)nn1)O2 (stereo not given)	> 12.5 µg/mL
N#Cc1ccc2c(c1)CC(Cn1cc(Cc3ccccc3)nn1)O2 (stereo not given)	> 12.5 µg/mL
[N-]=[N+]=NCC1Cc2c(ccc3ccccc23)O1 (stereo not given)	3.12 µg/mL (≈ 13.9 µM)
c1ccc(-c2cn(CC3Cc4c(ccc5ccccc45)O3)nn2)cc1 (stereo not given)	> 12.5 µg/mL
[N-]=[N+]=NCC1Cc2cc(C=O)ccc2O1 (stereo not given)	> 12.5 µg/mL
CC[C@@H](CO)NCCN[C@@H](CC)CO [ETHAMBUTOL]	3.25 µg/mL (≈ 15.9 µM)
N#Cc1ccc2c(c1)CC(Cn1cc(CCO)nn1)O2 (stereo not given)	> 12.5 µg/mL
CCCCCCc1cn(CC2Cc3c(C)ccc(C)c3O2)nn1 (stereo not given)	> 12.5 µg/mL
Cc1ccc(C)c2c1CC(Cn1cc(Cc3ccccc3)nn1)O2 (stereo not given)	> 12.5 µg/mL
O=Cc1ccc2c(c1)CC(Cn1cc(CO)nn1)O2 (stereo not given)	> 12.5 µg/mL
CCCCCc1cn(CC2Cc3c(ccc4ccccc34)O2)nn1 (stereo not given)	12.5 µg/mL (≈ 38.9 µM)
O=Cc1ccc2c(c1)CC(Cn1cc(Cc3ccccc3)nn1)O2 (stereo not given)	> 12.5 µg/mL
Cc1ccc(C)c2c1CC(Cn1cc(CCO)nn1)O2 (stereo not given)	> 12.5 µg/mL
CCCCCC(O)c1cn(CC2Cc3c(C)ccc(C)c3O2)nn1 (stereo not given)	> 12.5 µg/mL
N#Cc1ccc2c(c1)CC(Cn1cc(CO)nn1)O2 (stereo not given)	> 25 µg/mL
N#Cc1ccc2c(c1)CC(Cn1cc(-c3ccccc3)nn1)O2 (stereo not given)	> 12.5 µg/mL
N#Cc1ccc2c(c1)CC(CN=[N+]=[N-])O2 (stereo not given)	> 12.5 µg/mL
CCCCCc1cn(CC2Cc3cc(C#N)ccc3O2)nn1 (stereo not given)	> 12.5 µg/mL
CCCCCc1cn(CC2Cc3c(C)ccc(C)c3O2)nn1 (stereo not given)	> 12.5 µg/mL
OCc1cn(CC2Cc3c(ccc4ccccc34)O2)nn1 (stereo not given)	> 12.5 µg/mL
CCCCCCc1cn(CC2Cc3cc(C=O)ccc3O2)nn1 (stereo not given)	6.25 µg/mL (≈ 19.9 µM)
CCCCCc1cn(CC2Cc3cc(C=O)ccc3O2)nn1 (stereo not given)	12.5 µg/mL (≈ 41.8 µM)
OCCc1cn(CC2Cc3c(ccc4ccccc34)O2)nn1 (stereo not given)	> 12.5 µg/mL
NNC(=O)c1ccncc1 [ISONIAZID]	0.75 µg/mL (≈ 5.47 µM)
O=Cc1ccc2c(c1)CC(Cn1cc(-c3ccccc3)nn1)O2 (stereo not given)	> 12.5 µg/mL
CCCCCC(O)c1cn(CC2Cc3cc(C#N)ccc3O2)nn1 (stereo not given)	> 25 µg/mL
Cc1ccc(C)c2c1CC(Cn1cc(CO)nn1)O2 (stereo not given)	12.5 µg/mL (≈ 48.2 µM)
CCCCCCc1cn(CC2Cc3cc(C#N)ccc3O2)nn1 (stereo not given)	> 12.5 µg/mL
Cc1ccc(C)c2c1CC(CN=[N+]=[N-])O2 (stereo not given)	> 12.5 µg/mL

Reference: ChEMBL document CHEMBL1154639, “Application of Huisgen (3+2) cycloaddition reaction: synthesis of 1-(2,3-dihydrobenzofuran-2-yl-methyl [1,2,3]-triazoles and their antitubercular evaluations” (2010)
